Assay results reported in the EternaBench riboswitch data.

Test system: MS2 coat protein
Assay: apparent Kd, MS2 coat protein; higher = weaker binding; RNA-MaP array
How it was run: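 Apparent Kd was taken as the median of binding curves fitted cluster by cluster. The designed RNAs were made by transcription of sequenced DNA templates on an Illumina sequencing chip and exposed to fluorescently labeled MS2 coat protein (1.5 nM to 3 μM) at room temperature, with or without input ligand, for 0.8–1.5 h at the lowest and 10–20 min at the highest concentrations. Any design measured on fewer than 10 clusters was left out.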

[1] = designed as: OFF switch for flavin mononucleotide, no ligand
[2] = ligand present: flavin mononucleotide, designed as: OFF switch for flavin mononucleotide
[3] = designed as: ON switch for flavin mononucleotide, no ligand
[4] = ligand present: flavin mononucleotide, designed as: ON switch for flavin mononucleotide

Sequence: GCCGUUCGAGAGAAGGUUGUACGCGCCACGCGCACAUGAGGAUCACCCAUGUCCUCCAAACUCACAAAGGAUAUCUUAAGAACA
- apparent Kd [1]: 415 nM
- apparent Kd [2]: 508 nM

Sequence: UUAUUGGUAGGAUAUACAUGAGGAUCACCCAUGUGUCACGCAAAUUAGUAUGUCAAAUGUAGAAGGACCAAAUA
- apparent Kd [1]: 20.5 nM
- apparent Kd [2]: 30.2 nM

Sequence: ACAAGAGUAAAACAUACAUGAGGAUCACCCAUGUUAUCAACAAAGGAUAUCGUUGUGGUAGGGAACGAGAAGGUUGCAAAAUCA
- apparent Kd [3]: 15.4 nM
- apparent Kd [4]: 11.7 nM

Sequence: GAAAGGGCAAAGAAGGAGGUCCGAGCUCGGCGCCUAGGAUAUUUCUUAACCACAUGAGGAUCACCCAUGUUGACUGUAGUGUGA
- apparent Kd [1]: 31.5 nM
- apparent Kd [2]: 29 nM

Sequence: CAUUUCUUCACAGGAUAUGCCGUACAUGAGGAUCACCCAUGUGGGUGGGCGUAGCACUGUAGUGCGCAGAAGGGUGGAUCCGAC
- apparent Kd [1]: 113 nM
- apparent Kd [2]: 79.2 nM

Sequence: GGAAUCUUUCGAGGAUAUGUCCCACAAUAGUGCCUACCGGGUAACAUGAGGAUCACCCAUGUGAGACAGAAGGCGAGGUUUGGC
- apparent Kd [1]: 9.86 nM
- apparent Kd [2]: 38 nM

Sequence: AAUUGAAUGGUAAGGAUAUAGGGUCGCGCCGAACGCUAGAAGGUACAUGAGGAUCACCCAUGUUGUGCGUCUUC
- apparent Kd [1]: 16.9 nM
- apparent Kd [2]: 17.7 nM

Sequence: CCAGUGGGUGGAGGAUAUGAUGACAAACUGUGUUCAGAAGGCCACCUCAAGACACGAACAUGAGGAUCACCCAUGUCCCAACCU
- apparent Kd [3]: 227 nM
- apparent Kd [4]: 15.8 nM

Sequence: GUUAGUUGUGAGGAUAUUCAGAGAUCUCGAUCAGAAGAAGGCACUACAUGAGGAUCACCCAUGUAGAUUCUUAU
- apparent Kd [1]: 5.25 nM
- apparent Kd [2]: 8.88 nM

Sequence: UCAUCACAUGAGGAUCACCCAUGUCGUAGGUGAUCAGGAUAUGCCUAUGCCUCCAUGGCGGCAGAAGGGAUGCGGG
- apparent Kd [3]: 795 nM
- apparent Kd [4]: 603 nM

Sequence: GUAUGGGCUGUAAGGAUAUCUAAGCCGGUUGUGGCAGAGAAGGUACAUGAGGAUCACCCAUGUGGACUUGGGUC
- apparent Kd [1]: 13.9 nM
- apparent Kd [2]: 15.7 nM

Sequence: UCAGUGUCAGGAUAUUCUAACGAGGGUAGUGCGCCCUUUGUGAAGAAGGGACAUGAGGAUCACCCAUGUACUUG
- apparent Kd [1]: 51.2 nM
- apparent Kd [2]: 125 nM

Sequence: CCUCGUCCGUACAUGAGGAUCACCCAUGUGAGCCCUAAACCCAGAAGGCAAUGAAUACCUAUUCUUGAGGAUAUGGAUCACCGU
- apparent Kd [1]: 279 nM
- apparent Kd [2]: 185 nM

Sequence: AAACGACAUGAGGAUCACCCAUGUACCUUUUACCUAGGAUAUCAGGUGCAUCAUACGUGCUGAGAAGGAGGCUCGC
- apparent Kd [3]: 64.1 nM
- apparent Kd [4]: 59.7 nM

Sequence: CAUGCGGCUAGUGAGCGUGGUGAGUAAAGGCGAGGACCGGUACGGCCGCCACUCGAGGCAAGACAUGAGGAUCACCCAUGUUGUA
- apparent Kd (designed as: OFF switch for tryptophan, no ligand): 15.1 nM
- apparent Kd (ligand present: tryptophan, designed as: OFF switch for tryptophan): 12.9 nM

Sequence: UAGUCGUGGGCAGGAUAUCACUUUAUGCCAAUAUGAGAAGGGCCGGUGACAAGGCGGGCGACCACAUGAGGAUCACCCAUGUAC
- apparent Kd [1]: 79.6 nM
- apparent Kd [2]: 47.9 nM

Sequence: UCUAUGCUAACAGGAUAUCGCGGCACGAUGCUUCGAGAAGGGUUAACAUGAGGAUCACCCAUGUGUGUCCUACGGAGACCGCGC
- apparent Kd [1]: 9.01 nM
- apparent Kd [2]: 11.8 nM

Sequence: GAGAGGGCUUGAGGAUAUCUUCACUCCGACAUGAGGAUCACCCAUGUAUUCCGUUGAUCGUUGGGAGAGAAGGCAACUUUGUAA
- apparent Kd [1]: 58 nM
- apparent Kd [2]: 54 nM

Sequence: AGAACUUUGGUGGAUACCAGCUUCUGGCCAUCCUUCAAAUACAUGAGGAUCACCCAUGUUAGCCCUUGGCAGCCAACAUAGACUG
- apparent Kd (designed as: OFF switch for theophylline, no ligand): 22.4 nM
- apparent Kd (ligand present: theophylline, designed as: OFF switch for theophylline): 222 nM

Sequence: GACGCUGCAGGAUAUACUACGAGACUCACCCACAUUAUAUGACAUGAGGAUCACCCAUGUAGAAGGGCAAUGUG
- apparent Kd [1]: 10.4 nM
- apparent Kd [2]: 12.6 nM

Sequence: CCGUCACAUGAGGAUCACCCAUGUGGUGAUACCAGCAGUCGACCCUGCCCUUGGCAGCACAUUAUCAUAAAAGCAAUCAGCAACG
- apparent Kd (designed as: ON switch for theophylline, no ligand): 156 nM
- apparent Kd (ligand present: theophylline, designed as: ON switch for theophylline): 149 nM

Sequence: UAGAUAUGAGGAUAUACAUGAGGAUCACCCAUGUGGUUAUCAAACGACAUGACAUUUAGUAGAAGGCAAACAUC
- apparent Kd [1]: 23.5 nM
- apparent Kd [2]: 21 nM

Sequence: CUCGCAAAUGGAGGAUAUGCCGAGAUCCCUAUCCUCAGGACCUCCACAUGAGGAUCACCCAUGUUGCAGAAGGCCAGUGUGAAG
- apparent Kd [1]: 14.4 nM
- apparent Kd [2]: 12.2 nM

Sequence: UUUAGACCUCAACAUGAGGAUCACCCAUGUAAAUCUCUAUCGAGAAGGAAGGAAGGAACCUUGUCUUAGGAUAUCGACAAUUUC
- apparent Kd [3]: 101 nM
- apparent Kd [4]: 71.7 nM

Sequence: GCAGGUAAGUAGAAGGGUCGCACCAUACUGACGACAGGAUAUACUGUCCGAAACUCGUCAUUACAUGAGGAUCACCCAUGUUUA
- apparent Kd [1]: 21.2 nM
- apparent Kd [2]: 11.1 nM

Sequence: UAAGAAUCAGGAUAUACAGAAAGAUCAACAAAGAGCCAUAAACAUGAGGAUCACCCAUGUAGAAGGGAACAAAU
- apparent Kd [1]: 8.14 nM
- apparent Kd [2]: 7.77 nM
